Measured values of several laboratories.
Protocols differ between the studies behind these lines.
BRAF: Serine/threonine-protein kinase B-raf (BRAF, Homo sapiens, UniProt P15056)
BRAF V600E: Serine/threonine-protein kinase B-raf (BRAF, Homo sapiens, UniProt P15056, V600E)

SMILES | target | observed | mode | method | tested at | quantity | value
Cc1c(NC(=O)c2cc(C(N)=O)nc3cc(F)ccc23)c(C(F)(F)F)nn1Cc1ccc(C#N)cc1 | BRAF | cell-free assay |  | competition with immobilised ligand | 1 µM | remaining binding | 91%
O=C1NC(=O)c2cc(Nc3ccc(F)cc3)c(Nc3ccc(F)cc3)cc21 | BRAF | cell-free assay |  |  | 0.5 µM | remaining signal | 94.2%
CC(C)(O)[C@H]1CC[C@H](Nc2ccc3ncc(-c4cccc(C(F)(F)F)c4)n3n2)CC1 | BRAF | enzyme activity | inhibitor |  | 1 µM | remaining activity | 93.8%
CN(c1nccc(-c2cnn3ncccc23)n1)C1CC1 | BRAF | binding |  |  | 1 µM | remaining binding | 100%
Nc1ncnc2occ(-c3ccc(NC(=O)Nc4cc(C(F)(F)F)ccc4F)cc3)c12 | BRAF | cell-free assay |  |  | 20 µM | remaining signal | 0.8%
O=C(Nc1cnc(Oc2ccc(F)cc2)nc1)N1CCc2ncccc2[C@@H]1c1ccc(F)cc1 | BRAF V600E | cell-free assay |  | competition with immobilised ligand | 1 µM | remaining binding | 83%
N[C@@H]1CCN(c2nccc(-c3cnn4ncccc34)n2)C1 | BRAF V600E | binding |  |  | 1 µM | remaining binding | 97%
COc1ccc(-c2csc(NN=C(CS(=O)(=O)c3ccccc3)c3ccc(F)cc3)n2)cc1 | BRAF V600E | enzyme activity | inhibitor | ATP luminescence | 1 µM | inhibition | 72%
Cc1ccc(C(=O)NCc2ccsc2)cc1C#Cc1cn(C(C)C)c2ncnc(N)c12 | BRAF | enzyme activity | inhibitor |  | 1 µM | activity vs control | 47%
Cc1ccc(C(CS(=O)(=O)c2ccccc2)=NNC2=NC(=O)C(=NNc3ccc(Cl)cc3)S2)cc1 | BRAF V600E | enzyme activity | inhibitor | ATP luminescence | 0.1 µM | inhibition | 46%
Cc1c(NC(=O)c2cc(C(N)=O)nc3cc(F)ccc23)c(C(F)(F)F)nn1Cc1ccc(C(C)(C)C)cc1 | BRAF V600E | cell-free assay |  | competition with immobilised ligand | 1 µM | remaining binding | 98%
Cc1ccc(C(CS(=O)(=O)c2ccccc2)=NNc2nc(-c3ccc(OCCCCOc4ccc(-c5csc(NN=C(CS(=O)(=O)c6ccccc6)c6ccc(C)cc6)n5)cc4)cc3)cs2)cc1 | BRAF V600E | enzyme activity | inhibitor | ATP luminescence | 1 µM | inhibition | 84%
COc1cc(Cl)c(C(=O)N[C@@H](CN[C@H]2CC[C@@H](N)CC2)Cc2ccc(C#N)cc2)cc1-c1ccc(CN[C@H](C)c2ccc(C)cc2)o1 | BRAF | enzyme activity | inhibitor |  | 1 µM | remaining activity | 97%
C[C@@H]1CCN(C(=O)CC#N)C[C@@H]1N(C)c1ncnc2[nH]ccc12 | BRAF | cell-free assay |  |  | 0.5 µM | remaining signal | 93.7%
NC(=S)NN=C(CS(=O)(=O)c1ccccc1)c1ccc(F)cc1 | BRAF V600E | enzyme activity | inhibitor | ATP luminescence | 0.1 µM | inhibition | 51%
C[C@H](c1ccc(F)cc1)N(Cc1cccc(C(=O)O)c1)C(=O)c1cnc2ccccc2c1 | BRAF V600E | cell-free assay |  | competition with immobilised ligand | 1 µM | remaining binding | 100%
CN(C)C1CCN(CC#Cc2nn(C3CCCC3)c3nc(NCc4ccccc4)ncc23)C1 (centres unmarked) | BRAF | enzyme activity | inhibitor | FRET | 0.1 µM | inhibition | -3%
Cc1ccc(C(CS(=O)(=O)c2ccccc2)=NNC2=NC(=O)C(=NNc3ccc([N+](=O)[O-])cc3)S2)cc1 | BRAF V600E | enzyme activity | inhibitor | ATP luminescence | 10 nM | inhibition | 31%
CCCCN(CCCC)C(=O)CN1C[C@H](c2cc(OC)c3c(c2)OCO3)[C@@H](C(=O)O)[C@@H]1CC(C)(C)CCC | BRAF V600E | cell-free assay |  | competition with immobilised ligand | 1 µM | remaining binding | 89.1%
CC(C)(C)c1nc2c(s1)c1nc(N)ncc1c1ccc(NS(=O)(=O)c3c(F)cccc3F)c(F)c12 | BRAF | enzyme activity | inhibitor | radiometric | 1 µM | remaining activity | 27%
O=C(Nc1cnn(-c2csc(C(=O)NC3COC3)c2)c1)Nc1c(F)cccc1Cl | BRAF | enzyme activity | inhibitor |  | 5 µM | remaining activity | 99.9%
Cc1cc(NC(=O)c2cccc3cc(-c4cccc5[nH]nc(N)c45)ccc23)ccc1F | BRAF | enzyme activity | inhibitor |  | 0.1 µM | activity vs control | 99%
CCOCCn1cc(C(=O)Nc2ccc(-n3nc(-c4cccnc4)cc3C(F)(F)F)cn2)ccc1=O | BRAF V600E | cell-free assay |  | competition with immobilised ligand | 1 µM | remaining binding | 97%
CC(C)(C)c1nc(-c2cccc(NS(=O)(=O)c3c(F)cccc3F)c2F)c(-c2ccnc(N)n2)s1 | BRAF V600E | enzyme activity | inhibitor | radiometric | 1 µM | activity vs control | 1%
Cc1ccc(C(=O)Nc2ccc(CN3CCN(C)CC3)c(C(F)(F)F)c2)cc1C#Cc1cnc2cccnn12 | BRAF V600E | cell-free assay |  |  | 23.5 nM | remaining signal | 4.5%
O=C(Nc1cccnn1)N1CCC(=Cc2cccc(Oc3ccc(C(F)(F)F)cn3)c2)CC1 | BRAF V600E | cell-free assay |  | competition with immobilised ligand | 1 µM | remaining binding | 100%
COc1cc(Nc2c(C#N)cnc3cc(OCCCN4CCN(C)CC4)c(OC)cc23)c(Cl)cc1Cl | BRAF | cell-free assay |  |  | 0.5 µM | remaining signal | 91.7%
COc1ccc2c(c1)O[C@H](c1ccc(OC)c(OC)c1)C[C@@H]2NC(=O)C1(c2ccc3c(c2)OC(F)(F)O3)CC1 | BRAF V600E | cell-free assay |  | competition with immobilised ligand | 1 µM | remaining binding | 93%
CC1CCCN1c1nccc(-c2cnn3ncccc23)n1 (centres unmarked) | BRAF | binding |  |  | 1 µM | remaining binding | 100%
